Measured values as given in publication PMC6044926 (ACS Omega, 2017).
Substitutions are numbered along the chain they refer to. Names and notes keep the numbering of the source. Values joined by “and” are separate entries in the source; they are usually repeats but may differ in a detail not shown here. Identical values can stand only once. “Also recorded” adds a separate entry of the source.

Experiments:
[1] = biological target: T1, TPMT*8 (R215H) (Homo sapiens, UniProt P51580, R215H); assay: Thermal denaturation monitored as ANS fluorescence emission at 475 nm, TPMT*8; format: binding; details: ANS emission at 475 nm, ANS in 20-fold molar excess (60 μM)
T1 sequence (P51580 1-245 R215H): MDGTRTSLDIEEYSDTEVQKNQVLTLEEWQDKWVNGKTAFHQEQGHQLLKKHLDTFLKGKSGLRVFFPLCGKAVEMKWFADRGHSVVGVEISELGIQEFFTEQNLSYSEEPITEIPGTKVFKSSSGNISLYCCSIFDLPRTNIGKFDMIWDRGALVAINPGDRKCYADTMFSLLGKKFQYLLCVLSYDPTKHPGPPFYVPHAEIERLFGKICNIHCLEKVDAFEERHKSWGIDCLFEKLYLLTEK
Summary of the method: (§1)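 Scanned 18 to 80 °C in 2° steps. Excitation 360 nm, emission 400–600 nm. Tm taken from the relative change in maximum intensity at 475 nm, three independent measurements.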

[2] = biological target: T2, TPMT*6 (Y180F) (Homo sapiens, UniProt P51580, Y180F); assay: Thermal denaturation monitored as ANS fluorescence emission at 475 nm, TPMT*6; format: binding; details: ANS emission at 475 nm, ANS in 20-fold molar excess (60 μM)
T2 sequence (P51580 1-245 Y180F): T1 sequence (P51580 1-245 R215H) with Y180F, H215R
Summary of the method: as §1

[3] = biological target: T3, TPMTwt (Homo sapiens, UniProt P51580); assay: ITC binding of SAM and ANS to TPMTwt; details: dissociation constant, 25 °C
T3 sequence (P51580 1-245): T1 sequence (P51580 1-245 R215H) with H215R
Summary of the method: (§2)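 Isothermal titration calorimetry at 25 °C (reference power 7 μcal s−1) of ~50 μM His-tag-cleaved recombinant human TPMT (residues 1–245; E. coli BL21-CodonPlus(DE3)-RIL; Ni-NTA and gel filtration). Thirteen injections per run, at least three runs per variant–ligand pair, fitted to a binding model.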

[4] = biological target: T3, TPMTwt; assay: Thermal denaturation by CD at 222 nm in the presence of ligand, TPMTwt; format: binding
Summary of the method: (§3)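 Far-UV CD thermal unfolding at 222 nm, 18 to 80 °C in 2° steps, 10 scans over 60 s per step. Sample was 3 μM purified recombinant TPMT in 20 mM potassium phosphate pH 7.3, 75 mM NaCl, 2% glycerol, 0.5 mM TCEP, 4 mm cuvette. Run without ligand, with 30 μM SAM, or with 60 μM ANS. Tm fitted from three independent measurements.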

[5] = biological target: T1, TPMT*8 (R215H); assay: ITC binding of SAM and ANS to TPMT*8
Summary of the method: as §2

[6] = biological target: T1, TPMT*8 (R215H); assay: Thermal denaturation by CD at 222 nm in the presence of ligand, TPMT*8; format: binding
Summary of the method: as §3

[7] = biological target: T2, TPMT*6 (Y180F); assay: Thermal denaturation by CD at 222 nm in the presence of ligand, TPMT*6; format: binding
Summary of the method: as §3

[8] = biological target: T4, TPMT (Homo sapiens, UniProt P51580); assay: ANS and SAM binding to TPMT, all investigated variants; details: dissociation constant, ANS, ITC (fluorescence and ITC)
T4 sequence (P51580 1-245): T1 sequence (P51580 1-245 R215H) with H215R
Summary of the method: as §2

[9] = biological target: T2, TPMT*6 (Y180F); assay: ITC binding of SAM and ANS to TPMT*6
Summary of the method: as §2

[10] = biological target: T3, TPMTwt; assay: Thermal denaturation monitored as ANS fluorescence emission at 475 nm, TPMTwt; format: binding; details: ANS emission at 475 nm, ANS in 20-fold molar excess (60 μM)
Summary of the method: as §1

[11] = TPMT enzyme activity on purified recombinant protein, 6-MP as substrate; format: biochemical, human; details: 6-MP as thiopurine substrate
Summary of the method: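 Activity of purified recombinant TPMT measured as rate of 6-methyl-mercaptopurine formation from 6-MP, with 14C-labelled S-adenosyl-L-methionine as methyl donor, following an earlier published protocol.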

[12] = Thermal denaturation of the TPMT variants by CD at 222 nm, no ligand; format: physicochemical, human; details: 3 μM protein, pH 7.3
Summary of the method: as §3

[13] = cited from earlier work
[14] = CD at 222 nm, ANS in 20-fold molar excess (60 μM), 3 μM protein
[15] = SAM in 10-fold molar excess (30 μM), 3 μM protein

For `O=S(=O)(O)c1cccc2cccc(Nc3ccccc3)c12` [ANS, 8-anilinonaphthalene-1-sulfonic acid], the “thermal melting temperature, fluorescence, +ANS” value [1] was 54.1 °C and 54.1 ± 0.3 °C, the “thermal melting temperature, fluorescence, +ANS” value [2] was 49.6 °C and 49.6 ± 0.4 °C and the Kd ([3]; ANS) was 0.219 ± 0.058 µM. For the same molecule, the “thermal melting temperature, +ANS” value [4, 14] was 53.8 °C and 53.8 ± 0.5 °C, the “increase of Tm on addition of ANS” value ([4]; CD at 222 nm, versus no ligand) was 7.4 °C and the Kd [5] was 0.202 ± 0.011 µM. The “thermal melting temperature, +ANS” value [6, 14] was 51.5 °C and 51.5 ± 0.4 °C, the “increase of Tm on addition of ANS” value ([6]; CD at 222 nm, versus no ligand) was 5.0 °C and the “thermal melting temperature, +ANS” value [7, 14] was 48.6 °C and 48.6 ± 0.7 °C. For the same molecule, the “increase of Tm on addition of ANS” value ([7]; CD at 222 nm, versus no ligand) was 7.2 °C, the Kd [8] was ~0.2 µM and 0.2 µM and the Kd [9] was 0.187 ± 0.032 µM. The “thermal melting temperature, fluorescence, +ANS” value [10] was 54.1 °C and 54.1 ± 0.5 °C.

In the case of `C[S+](CC[C@H](N)C(=O)[O-])C[C@H]1O[C@@H](n2cnc3c(N)ncnc32)[C@H](O)[C@@H]1O` (stereo partly shown) [SAM, S-adenosylmethionine], the Kd ([3]; SAM) is reported as 2.2 ± 0.7 µM, the “thermal melting temperature, circular dichroism, +SAM” value (“thermal melting temperature … +SAM” below) [4, 15] is reported as 46.8 ± 0.5 °C and the Kd [5] is reported as 1.5 ± 0.1 µM. For the same molecule, the “thermal melting temperature … +SAM” value [6, 15] was 47.3 ± 0.3 °C, the “thermal melting temperature … +SAM” value [7, 15] was 40.5 ± 0.5 °C and the Kd [9] was 1.8 ± 0.5 µM.

B1: TPMT*6: naturally occurring TPMT variant, Y180F, purified recombinant protein (protein, UniProt P51580 1-245, looked up, variant Y180F)
Thiopurine S-methyltransferase: T1 sequence (P51580 1-245 R215H) with Y180F, H215R
With B1 the “in vitro enzyme functionality” value [11] was “fully functional; also recorded: normal functionality” and the “thermal melting temperature, circular dichroism, no ligand” value (“thermal melting temperature … no ligand” below) [12] was 41.4 ± 1.1 °C.

B2: TPMTwt: recombinant wild-type human thiopurine S-methyltransferase (residues 1–245) (protein, UniProt P51580 1-245, looked up)
Thiopurine S-methyltransferase: T1 sequence (P51580 1-245 R215H) with H215R
For B2, the “thermal melting temperature … no ligand” value [12] was 46.4 ± 0.6 °C.

B3: TPMT*8: naturally occurring TPMT variant, R215H, purified recombinant protein (protein, UniProt P51580 1-245, looked up, variant R215H)
Thiopurine S-methyltransferase: T1 sequence (P51580 1-245 R215H)
In the case of B3, the “in vitro enzyme functionality” value [11] is given as “fully functional; also recorded: normal functionality”, the “reported in vivo enzyme activity class” value [13] is given as “intermediate” and the “thermal melting temperature … no ligand” value [12] is given as 46.5 ± 0.4 °C.
